Measurements: ChEMBL document CHEMBL1938269, “Synthesis and biological evaluation of 7-O-modified oroxylin A derivatives” (Bioorg Med Chem Lett, 2012)
The source made the active and inactive calls. The calls are words filed in the database; no cut-off is given here.

Assays:
[1] = test system: HepG2; assay: Antiproliferative activity against human HepG2 cells after 48 hrs by MTT assay; assay type: functional, cell-based; settings: HepG2, 48 h
[2] = test system: HCT-116; assay: Antiproliferative activity against human HCT116 cells after 48 hrs by MTT assay; assay type: functional, cell-based; settings: HCT-116, 48 h
[3] = Antiproliferative activity against human BCG823 cells after 48 hrs by MTT assay; assay type: functional, cell-based; settings: BCG823, 48 h
[4] = test system: HepG2; assay: Ratio of oroxylin A IC50 to compound IC50 for human HepG2 cells; assay type: functional
[5] = test system: HCT-116; assay: Ratio of oroxylin A IC50 to compound IC50 for human HCT116 cells; assay type: functional
[6] = Ratio of oroxylin A IC50 to compound IC50 for human BCG823 cells; assay type: functional
[7] = test system: HepG2; assay: Induction of apoptosis in human HepG2 cells assessed as early apoptotic cells at 1 uM after 72 hrs by annexin-V FITC and PI staining based flow cytometry (reference value: 1.4 +/- 0.1%); assay type: functional
[8] = test system: HepG2; assay: Induction of apoptosis in human HepG2 cells assessed as early apoptotic cells at 2 uM after 72 hrs by annexin-V FITC and PI staining based flow cytometry (reference value: 1.4 +/- 0.1%); assay type: functional
[9] = test system: HepG2; assay: Induction of apoptosis in human HepG2 cells assessed as early apoptotic cells at 4 uM after 72 hrs by annexin-V FITC and PI staining based flow cytometry (reference value: 1.4 +/- 0.1%); assay type: functional
[10] = test system: HepG2; assay: Induction of apoptosis in human HepG2 cells assessed as non-viable necrotic cells at 1 uM after 72 hrs by annexin-V FITC and PI staining based flow cytometry (reference value: 2.7 +/- 0.1%); assay type: functional
[11] = test system: HepG2; assay: Induction of apoptosis in human HepG2 cells assessed as non-viable necrotic cells at 2 uM after 72 hrs by annexin-V FITC and PI staining based flow cytometry (reference value: 2.7 +/- 0.1%); assay type: functional
[12] = test system: HepG2; assay: Induction of apoptosis in human HepG2 cells assessed as non-viable necrotic cells at 4 uM after 72 hrs by annexin-V FITC and PI staining based flow cytometry (reference value: 2.7 +/- 0.1%); assay type: functional
[13] = test system: HepG2; assay: Induction of apoptosis in human HepG2 cells assessed as viable cells at 1 uM after 72 hrs by annexin-V FITC and PI staining based flow cytometry (reference value: 94.5 +/- 0.6%); assay type: functional; settings: HepG2, 72 h, read-out: Activity
[14] = test system: HepG2; assay: Induction of apoptosis in human HepG2 cells assessed as viable cells at 2 uM after 72 hrs by annexin-V FITC and PI staining based flow cytometry (reference value: 94.5 +/- 0.6%); assay type: functional; settings: HepG2, 72 h, read-out: Activity
[15] = test system: HepG2; assay: Induction of apoptosis in human HepG2 cells assessed as viable cells at 4 uM after 72 hrs by annexin-V FITC and PI staining based flow cytometry (reference value: 94.5 +/- 0.6%); assay type: functional; settings: HepG2, 72 h, read-out: Activity
[16] = test system: HepG2; assay: Induction of apoptosis in human HepG2 cells assessed as late apoptotic cells at 1 uM after 72 hrs by annexin-V FITC and PI staining based flow cytometry (reference value: 1.4 +/- 0.0%); assay type: functional
[17] = test system: HepG2; assay: Induction of apoptosis in human HepG2 cells assessed as late apoptotic cells at 2 uM after 72 hrs by annexin-V FITC and PI staining based flow cytometry (reference value: 1.4 +/- 0.0%); assay type: functional
[18] = test system: HepG2; assay: Induction of apoptosis in human HepG2 cells assessed as late apoptotic cells at 4 uM after 72 hrs by annexin-V FITC and PI staining based flow cytometry (reference value: 1.4 +/- 0.0%); assay type: functional
[19] = test system: HepG2; assay: Induction of apoptosis in human HepG2 cells assessed as chromatin congregation and karyopyknosis at 1 to 4 uM after 72 hrs by DAPI staining-based fluorescent microscopy; assay type: functional, cell-based
Method in brief: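 HepG2 cells exposed for 72 h, with untreated cells as control. Nuclei were stained with DAPI and viewed by fluorescence microscopy at 400×. Apoptotic cells were scored by chromatin congregation and karyopyknosis, seen as bright nuclear fluorescence. Arrows mark apoptotic cells.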

Row | Structure (SMILES) | IC50 [1] [µM] | IC50 [2] [µM] | IC50 [3] [µM] | further results
1 | CCN(CC)CCCCOc1cc2oc(-c3ccccc3)cc(=O)c2c(O)c1OC | 6.6 | 5.1 | 6.3 | Ratio IC50 [4]: 5; Ratio IC50 [5]: 5; Ratio IC50 [6]: 5
2 | CCN(CC)CCCOc1cc2oc(-c3ccccc3)cc(=O)c2c(O)c1OC | 18 | 23.4 | 3.5 | –
3 | CCN(CC)CCOc1cc2oc(-c3ccccc3)cc(=O)c2c(O)c1OC | 12 | 39.6 | 13 | –
4 | COc1c(OCCCN2CCOCC2)cc2oc(-c3ccccc3)cc(=O)c2c1O | 74.8 | 52.4 | 41.6 | –
5 | COc1c(OCCCN2CCN(C)CC2)cc2oc(-c3ccccc3)cc(=O)c2c1O | 30.4 | 42.5 | 42.3 | –
6 | COc1c(OCCCCN2CCN(C)CC2)cc2oc(-c3ccccc3)cc(=O)c2c1O | 27.2 | 12.5 | 35.8 | –
7 | COc1c(O)cc2oc(-c3ccccc3)cc(=O)c2c1O [OROXYLIN A] | 22.7 | 33.9 | 25.5 | –
8 | COc1c(OCCCCN2CCOCC2)cc2oc(-c3ccccc3)cc(=O)c2c1O | 50.6 | 32.4 | 26.8 | –
9 | COc1c(OCCN2CCN(C)CC2)cc2oc(-c3ccccc3)cc(=O)c2c1O | 15.4 | 54.9 | 20.5 | –

Continued, in another order:

Row | IC50 [1] [µM] | IC50 [2] [µM] | Structure (SMILES) | IC50 [3] [µM] | further results
10 | 17.1 | 21.1 | COc1c(OCCN2CCCCC2)cc2oc(-c3ccccc3)cc(=O)c2c1O | 26.9 | –
11 | 4.7 | 1.4 | COc1c(OCCCCN2CCCC2)cc2oc(-c3ccccc3)cc(=O)c2c1O | 9.5 | Ratio IC50 [4]: 5; Ratio IC50 [5]: 5; Ratio IC50 [6]: 5
12 | 2.4 | 3 | COc1c(OCCCCN2CCCCC2)cc2oc(-c3ccccc3)cc(=O)c2c1O | 6.6 | Ratio IC50 [4]: 5; Ratio IC50 [5]: 5; Ratio IC50 [6]: 5; Activity [7]: 3.4%; Activity [8]: 6.5%; Activity [9]: 14%; Activity [10]: 5.8%; Activity [11]: 2.7%; Activity [12]: 37.5%; viability at 1 µM [13]: 88.9%; viability at 2 µM [14]: 87.2%; viability at 4 µM [15]: 30.6%; Activity [16]: 1.9%; Activity [17]: 3.5%; Activity [18]: 17.9%; Activity [19]: Active
13 | 6.8 | 22.1 | COc1c(OCCCN2CCCCC2)cc2oc(-c3ccccc3)cc(=O)c2c1O | 9.7 | –
14 | 20.5 | 26.6 | COc1c(OCCCN2CCCC2)cc2oc(-c3ccccc3)cc(=O)c2c1O | 12 | –
15 | 9.7 | 23.4 | COc1c(OCCN2CCCC2)cc2oc(-c3ccccc3)cc(=O)c2c1O | 22.7 | –
16 | 67.6 | 56.3 | COc1c(OCCN2CCOCC2)cc2oc(-c3ccccc3)cc(=O)c2c1O | 38.2 | –
